# Source: ChEMBL document CHEMBL1140117, “Structure-activity relationship studies for the peptide portion of the bladder epithelial cell antiproliferative factor from interstitial cystitis patients” (2008)
# Residues, ends and D or L forms follow the SMILES beside them. *: point of attachment. X1 = CC(=O)N[C@@H]1[C@@H](O[C@@H]2O[C@H](CO)[C@H](O)[C@H](O)[C@H]2O)[C@@H](O)[C@@H](CO)O[C@@H]1*
# Assay: Antiproliferative activity against human bladder epithelial cells assessed as inhibition of [3H]thymidine incorporation after 48 hrs relative to as-APF
# Format: functional, Epithelial cell
# Parameters: scale not given: the % may be the effect or the level left
# Summary of the method: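 Primary normal human bladder epithelial cells, explanted from cystoscopy biopsies, plated at 1.5 × 10⁴ cells/well in MEM with 10% heat-inactivated FBS. Congeners dissolved in acetonitrile/water (1:1), added in serum-free MEM in 10-fold dilutions up to the 25 µM assay cutoff. Incubated 48 h at 37 °C, 5% CO₂. ³H-thymidine uptake counted on filters. Activity expressed relative to the standard control run on each plate. Triplicates, at least two runs, ANOVA.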
smiles,measurement,value
CC(=O)N[C@H]1[C@@H](O[C@H](C)[C@H](NC(=O)[C@@H](N)Cc2ccc(O)cc2)C(=O)N[C@H](C(=O)N2CCC[C@H]2C(=O)N[C@@H](C)C(=O)N[C@@H](C)C(=O)N[C@H](C(=O)N[C@H](C(=O)N[C@H](C(=O)N[C@@H](C)C(=O)O)C(C)C)C(C)C)C(C)C)C(C)C)O[C@H](CO)[C@H](O)[C@@H]1O[C@@H]1O[C@H](CO)[C@H](O)[C@H](O)[C@H]1O (H-YT(X1)VPAAVVVA-OH),Activity,1%
